Converted amounts (≈) assume the structure as drawn.
Columns and labels:
[1] = biological target: T1, Muscarinic acetylcholine receptor M5 (Homo sapiens) (UniProt P08912); experiment: Maximal level of stimulation as a percentage above basal levels.; type: functional
T1 sequence (whole entry): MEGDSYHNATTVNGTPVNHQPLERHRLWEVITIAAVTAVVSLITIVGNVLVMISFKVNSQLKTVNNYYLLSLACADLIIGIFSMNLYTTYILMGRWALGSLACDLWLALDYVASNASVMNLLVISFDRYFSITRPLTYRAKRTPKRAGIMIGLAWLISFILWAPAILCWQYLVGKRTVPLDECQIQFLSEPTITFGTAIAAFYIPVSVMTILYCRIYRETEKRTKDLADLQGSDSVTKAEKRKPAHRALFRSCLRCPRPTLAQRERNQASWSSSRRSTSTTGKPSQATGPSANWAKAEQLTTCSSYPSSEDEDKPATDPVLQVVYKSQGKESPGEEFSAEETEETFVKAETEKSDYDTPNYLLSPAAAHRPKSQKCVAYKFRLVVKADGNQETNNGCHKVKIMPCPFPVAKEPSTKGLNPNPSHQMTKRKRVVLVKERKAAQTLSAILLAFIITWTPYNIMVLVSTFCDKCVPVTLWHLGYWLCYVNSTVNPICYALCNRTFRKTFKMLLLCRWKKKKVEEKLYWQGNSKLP

[2] = Maximum release of beta-hexosaminidase was determined as a measure of degranulation; type: functional; parameters: reference not given here
Summary of the method: (§1)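 RBL-2H3 mast cell subclone stably transfected with human M4 receptor (>1 × 10^5 receptors/cell). Agonist action read as degranulation, i.e. hexosaminidase released into the supernatant, following earlier M1 methods. Dose-response data fit to a one-site stimulation model for Smax and EC50.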

[3] = biological target: T2, Muscarinic acetylcholine receptor M1 (Homo sapiens) (UniProt P11229); conditions: at 100 µM
T2 sequence (whole entry): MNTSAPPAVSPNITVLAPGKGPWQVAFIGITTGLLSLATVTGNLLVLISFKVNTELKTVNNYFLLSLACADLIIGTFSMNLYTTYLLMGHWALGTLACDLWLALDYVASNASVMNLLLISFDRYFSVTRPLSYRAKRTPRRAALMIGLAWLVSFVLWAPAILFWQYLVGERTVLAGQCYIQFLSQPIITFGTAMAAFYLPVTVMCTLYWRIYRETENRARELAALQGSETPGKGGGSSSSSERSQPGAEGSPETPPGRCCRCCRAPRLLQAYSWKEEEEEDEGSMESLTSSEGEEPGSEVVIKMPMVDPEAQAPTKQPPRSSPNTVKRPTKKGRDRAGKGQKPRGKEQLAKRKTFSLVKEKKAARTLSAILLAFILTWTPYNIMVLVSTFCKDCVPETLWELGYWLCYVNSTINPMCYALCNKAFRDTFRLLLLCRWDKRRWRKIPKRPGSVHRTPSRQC

[4] = biological target: T3, Muscarinic acetylcholine receptor M1 (Homo sapiens, UniProt P11229); experiment: (§2) Binding affinity towards M1 muscarinic receptor expressed in A9 L cells by displacing [3H](R)-QNB radioligand.
T3 sequence (P11229 whole entry): T2 sequence (whole entry)

[5] = biological target: T3, Muscarinic acetylcholine receptor M1; experiment: Agonistic activity against M1 muscarinic receptor expressed in A9 L cells.; type: functional, cell-based, A9L
[6] = Solubility in Kreb-Heinsleit buffer.; type: physicochemical
[7] = Solubility in deionized water.; type: physicochemical; conditions: read-out: S
[8] = biological target: T3, Muscarinic acetylcholine receptor M1; experiment: Agonistic activity against M1 muscarinic receptor expressed in NIH 3T3 cells; type: functional, cell-based, NIH3T3
[9] = biological target: T4, Muscarinic acetylcholine receptor M4 (Homo sapiens, UniProt P08173); experiment: Agonist activity against M4 muscarinic receptor expressed in RBL-2H3 Mast cells.; type: functional, cell-based; summary of the method: as §1
T4 sequence (P08173 whole entry): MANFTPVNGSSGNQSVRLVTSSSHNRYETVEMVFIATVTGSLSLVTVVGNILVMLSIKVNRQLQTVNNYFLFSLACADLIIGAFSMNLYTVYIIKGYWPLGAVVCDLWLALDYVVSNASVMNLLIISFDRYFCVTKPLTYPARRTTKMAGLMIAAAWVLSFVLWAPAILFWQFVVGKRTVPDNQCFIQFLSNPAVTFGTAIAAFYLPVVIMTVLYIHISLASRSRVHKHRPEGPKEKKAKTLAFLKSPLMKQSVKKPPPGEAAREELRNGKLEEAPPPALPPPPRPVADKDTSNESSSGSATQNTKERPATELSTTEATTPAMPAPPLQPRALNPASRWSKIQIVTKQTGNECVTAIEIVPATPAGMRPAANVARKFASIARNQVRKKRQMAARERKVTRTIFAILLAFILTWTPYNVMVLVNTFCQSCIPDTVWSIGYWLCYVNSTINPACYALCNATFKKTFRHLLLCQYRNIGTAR

[10] = biological target: T3, Muscarinic acetylcholine receptor M1; experiment: as §2; type: cell-based, L929
Summary of the method: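 Competition binding on A9 L cell membrane homogenates (human M1) with 0.1 nM [3H]-(R)-QNB and 14 test-ligand concentrations, 0.01 nM to 3 mM. Buffer 25 mM sodium phosphate pH 7.4 with 5 mM MgCl2, 2 h at room temperature.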

[11] = biological target: T2, Muscarinic acetylcholine receptor M1 (Homo sapiens); experiment: Agonist activity at M1 receptor coupled to phosphoinositide metabolism at 100 uM expressed as percent stimulation above basal levels relative to carbachol response; type: functional
Summary of the method: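 Stably transfected A9 L cells (and/or NIH 3T3) expressing human M1 receptor; agonist-stimulated accumulation of [3H]-inositol phosphates measured at 100 µM test ligand. […] Mean (SEM) of two to five assays per compound.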

[12] = biological target: T4, Muscarinic acetylcholine receptor M4; experiment: Agonist activity against human M4 muscarinic receptor expressed in RBL-2H3 Mast cells; type: functional, cell-based; summary of the method: as §1

Structure (SMILES) | Max release [2] [%] | PI metabolism [3] [%] | Ki [4] [nM] | EC50 [5] [nM] | EC50 [9] [nM] | other results
C[N+](C)(C)CCOC(N)=O | 87 |  |  |  |  | Smax [1]: 110%
CN1CCC=C(c2nsnc2OCCCCOc2nsnc2C2=CCCN(C)C2)C1 |  | 21 |  |  |  | 
CN1CCC=C(c2nsnc2OCCOCCOCCOCCOCCOCCOc2nsnc2C2=CCCN(C)C2)C1 |  | < 10 | 1.9 |  |  | 
CN1CCC=C(c2nsnc2SCCCCCCSc2nsnc2C2=CCCN(C)C2)C1 |  |  | 0.87 | 590 |  | 
CN1CCC=C(c2nsnc2OCCOCCOCCOCCOc2nsnc2C2=CCCN(C)C2)C1 | 43 | 56 |  |  | 5.2 | solubility [6]: 0.02 mg/mL (≈ 0.0362 mM); solubility [7]: > 1000 mg/mL; EC50 [8]: 290 nM; Smax [1]: -3.7%
CN1CCC=C(c2nsnc2SCCCCCCCSc2nsnc2C2=CCCN(C)C2)C1 |  |  | 7.6 | 180 |  | 
CN1CCC=C(c2nsnc2OCCCCCCCCCCOc2nsnc2C2=CCCN(C)C2)C1 | 24 | 76 |  |  | 1100 | solubility [6]: 0.004 mg/mL (≈ 0.00751 mM); solubility [7]: 25 mg/mL (≈ 46.9 mM)
CN1CCC=C(c2nsnc2SCCCCSc2nsnc2C2=CCCN(C)C2)C1 |  |  | 0.93 | 570 |  | 
CN1CCC=C(c2nsnc2OCCOCCOCCOCCOCCOc2nsnc2C2=CCCN(C)C2)C1 |  | < 10 | 1.5 |  |  | 
CN1CCC=C(c2nsnc2SCCCCCCCCCSc2nsnc2C2=CCCN(C)C2)C1 |  |  | 17 | 120 |  | 
CN1CCC=C(c2nsnc2SCCSc2nsnc2C2=CCCN(C)C2)C1 |  |  | 20 | 440 |  | 
CN1CCC=C(c2nsnc2SCCCCCCCCCCCSc2nsnc2C2=CCCN(C)C2)C1 | 29 |  | 0.57 | 1500 | 4.7 | 
CC(=O)OCC[N+](C)(C)C |  |  |  |  |  | Smax [1]: 99%
CN1CCC=C(c2nsnc2OCCCOc2nsnc2C2=CCCN(C)C2)C1 |  | 21 |  |  |  | 
CN1CCC=C(c2nsnc2OCCCCCCCCCOc2nsnc2C2=CCCN(C)C2)C1 | 61 | 27 | 0.84 |  | 20000 | 
CN1CCC=C(c2nsnc2OCCCCCCOc2nsnc2C2=CCCN(C)C2)C1 | 3 | 18 |  |  | > 100000 | 
CN1CCC=C(c2nsnc2SCCCCCCCCCCSc2nsnc2C2=CCCN(C)C2)C1 | 61 |  | 0.32 | 2100 | 0.6 | 
CCCCCCOc1nsnc1C1=CCCN(C)C1 |  | 47 |  |  |  | 
CN1CCC=C(c2nsnc2SCCCSc2nsnc2C2=CCCN(C)C2)C1 |  |  | 1.2 | 350 |  | 
CN1CCC=C(c2nsnc2SCCCCCCCCSc2nsnc2C2=CCCN(C)C2)C1 |  |  | 5 | 920 |  | 
CN1CCC=C(c2nsnc2OCCOCCOCCOc2nsnc2C2=CCCN(C)C2)C1 |  | < 10 |  |  |  | 
CN1CCC=C(c2nsnc2OCCCCCCCOc2nsnc2C2=CCCN(C)C2)C1 | 4 | -3 |  |  | > 100000 | 
CN1CCC=C(c2nsnc2OCCOCCOc2nsnc2C2=CCCN(C)C2)C1 |  |  |  |  |  | Ki [10]: 4.9 nM; Stimulation [11]: < 10%
CN1CCC=C(c2nsnc2OCCCCCOc2nsnc2C2=CCCN(C)C2)C1 |  | -1 |  |  |  | 
CN1CCC=C(c2nsnc2OCCCCCCCCCCCCOc2nsnc2C2=CCCN(C)C2)C1 | 57 | 84 | 1.6 |  | 1.4 | solubility [6]: 0.0017 mg/mL (≈ 0.00303 mM); solubility [7]: 20 mg/mL (≈ 35.7 mM)
CN1CCC=C(c2nsnc2OCCOc2nsnc2C2=CCCN(C)C2)C1 | 39 |  |  |  |  | Stimulation [11]: 50%; EC50 [12]: 3900 nM
CN1CCC=C(c2nsnc2SCCCCCSc2nsnc2C2=CCCN(C)C2)C1 |  |  | 14 | 79 |  | 
CN1CCC=C(c2nsnc2SCCCCCCCCCCCCSc2nsnc2C2=CCCN(C)C2)C1 | 54 |  | 0.69 | 13000 | 1 | 
CN1CCC=C(c2nsnc2OCCCCCCCCOc2nsnc2C2=CCCN(C)C2)C1 | 1 | 8.2 |  |  | > 100000 | 
